# The sample as a whole holds a higher share of hits than the screen did.
# NOD2 RIPK2 PPI = blocks binding of human NOD2 to RIPK2; actives 0.38% (n = 360,000); inhibition, % at 4.98 µM; O43353; CHO BLA complementation NOD2-RIPK2, CCF4 ratio; in the data active = inhibition above about 21%;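 also: 0% = vehicle only and 100% = reference blocker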
# Target sequence (O43353 whole entry, looked up): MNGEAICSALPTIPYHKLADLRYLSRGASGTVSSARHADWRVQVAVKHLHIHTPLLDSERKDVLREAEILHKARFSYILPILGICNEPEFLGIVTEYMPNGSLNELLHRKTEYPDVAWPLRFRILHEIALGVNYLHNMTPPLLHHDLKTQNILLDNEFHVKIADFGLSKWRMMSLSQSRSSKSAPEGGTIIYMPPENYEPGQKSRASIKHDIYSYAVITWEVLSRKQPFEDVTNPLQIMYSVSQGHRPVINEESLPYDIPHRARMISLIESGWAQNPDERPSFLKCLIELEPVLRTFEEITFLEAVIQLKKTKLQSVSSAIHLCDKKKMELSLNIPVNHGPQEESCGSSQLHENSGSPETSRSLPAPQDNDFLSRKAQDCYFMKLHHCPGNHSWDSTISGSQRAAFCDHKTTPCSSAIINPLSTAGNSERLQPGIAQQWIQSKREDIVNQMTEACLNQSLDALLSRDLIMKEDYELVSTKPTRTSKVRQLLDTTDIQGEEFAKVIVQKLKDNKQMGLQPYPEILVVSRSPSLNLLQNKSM
# TLR9-MyD88 inh = inhibitors of human TLR9-MyD88 binding | Q9NR96+Q99836 | AID 504734 | actives 0.21% (n = 340,000) | CHO BLA complementation TLR9-MyD88, CCF4 FRET ratio | inhibition, % at 4.98 µM;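 active = inhibition above the mean over all tested compounds plus 3 SD, cut at about 21% in these data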;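 also: 0% = DMSO only wells and 100% = clavulanate BLA inhibitor control wells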
# UPR CHOP act = apoptotic UPR (CHOP) activation. CHO-CHOP luciferase reporter, luminescence; percent of tunicamycin response over DMSO baseline. activation, % at 10 µM. actives 0.34% (n = 330,000). AID 449763;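 active = at 10 µM dose, activation of 40% or more, normalized to positive control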;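 also: 100% = tunicamycin at 10 µg/mL and 0% = DMSO alone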
#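 Test system: CHO CHOP reporter cells. Input: 500 CHO-CHOP cells per well. Medium: F12 with 10% FBS. Technique: luciferase luminescence. Measure: percent activation relative to tunicamycin control. Dosing: 10 µM compound, 0.5% DMSO. Timing: 16-18 h cell attachment, then 6 h compound exposure, 37 °C.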
# TLR4 MyD88 comp = blocks binding of human TLR4 to MyD88 | actives 0.18% (n = 200,000) | inhibition, % at 8.4 µM | HeLa CL3-4 TLR4/MyD88 BLA complementation, FRET ratio | AID 861 | O00206+Q99836; in the data active = inhibition above about 25%;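 also: 0% = vehicle and 100% = reference inhibitor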
# CHOP inh = blocks CHOP induction under ER stress; AID 2732; inhibition, % at 10 µM; actives 3.8% (n = 220,000); CHO-K1 CHOP-promoter luciferase, tunicamycin-induced, 15-18 h;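 active = compounds that reduced the stress-induced luciferase reporter signal by more than about 70% of percent inhibition, limit read from the data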;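 also: 0% = tunicamycin plus vehicle and 100% = wells without tunicamycin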
# XBP1 UPR activ = adaptive UPR (XBP1) activation. CHO-XBP1 luciferase reporter, IRE1-XBP1 UPR activation, luminescence; percent of tunicamycin response, DMSO as zero. actives 0.33% (n = 330,000). AID 463104. activation, % at 20 µM;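 active = versus positive control, 20 µM dose yields 30% or more activation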;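 also: 100% = tunicamycin at 10 µg/mL and 0% = DMSO only wells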
#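 incubation = overnight seeding at 37 °C, 6 h compound treatment at 37 °C | assay system = CHO-XBP1 cells stably carrying IRE1-XBP1-driven luciferase reporter | input = 1000 cells per well | detection = luciferase luminescence | dosing = single point, 20 µM final compound, 1% DMSO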
# CHOP inh conf = confirmation of CHOP induction inhibitors. shares compounds with CHOP inh. actives 45% (n = 2,100). inhibition, % at 10 µM. CHO-CHOP promoter luciferase reporter, tunicamycin-induced, luminescence;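 active = mean of three repeat readings of reporter signal inhibition above a set limit, cut at about 70% in these data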;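 also: 0% = tunicamycin plus vehicle and 100% = wells lacking tunicamycin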
# Starred values were filed as active, the others as inactive; nt = no result given.
SMILES,NOD2 RIPK2 PPI,TLR9-MyD88 inh,UPR CHOP act,TLR4 MyD88 comp,CHOP inh,XBP1 UPR activ,CHOP inh conf
O=c1/c(=C\c2cccc(O)c2)sc2nc(-c3ccccc3)c(-c3ccccc3)n12,nt,2.1,2.0,nt,99.5*,0.2,21.0
O=C(Nc1ccc(F)cc1F)NC1CCN(Cc2c(F)cccc2Cl)CC1,3.8,-8.7,-0.6,nt,4.2,-1.6,nt
CC(=O)c1ccc(S(=O)(=O)N2CCN(CC(=O)Nc3ccnn3C3CCCC3)CC2)cc1,1.8,-1.6,nt,nt,nt,nt,nt
Cc1c(Cl)cccc1NC(=S)NCc1ccccc1,-3.2,-4.4,-2.2,-11.9,nt,-0.8,nt
Cc1cc(NC(=O)C2CCCCC2)n(-c2nc3ccccc3[nH]2)n1,-1.8,1.4,1.0,7.1,102.1*,5.0,39.8
COc1ccccc1/C=C\C=N\n1c(C2CCCCC2)n[nH]c1=S,-8.2,-9.9,-0.4,-0.9,108.0*,1.8,2.6
C/C(=N\N=C(/N)SC1CC(=O)N(c2ccccc2)C1=O)c1cccs1 (centres undefined),-3.1,5.9,0.3,13.8,45.5,-2.1,nt
CCOc1ccc(NC(=NCc2ccc3c(c2)OCO3)SC2CC(=O)N(c3ccc(OCC)cc3)C2=O)cc1 (centres undefined),8.1,12.1,11.9,14.7,97.5*,17.5,30.1
Cc1cc(C(C)(C)C)oc1C(=O)N1CCN(C(=O)c2oc(C(C)(C)C)cc2C)CC1,-1.9,-2.3,nt,-22.1,104.8*,nt,115.0*
O=C(Nc1ccc(N2CCOCC2)c(S(=O)(=O)Nc2ccccc2Cl)c1)c1ccc(F)cc1,-22.8,2.3,0.1,nt,nt,-1.9,nt
CCOc1ccc(/C=N/N(C)c2ccccc2)cc1OC,-8.0,16.6,2.1,-0.7,100.3*,3.5,3.1
CCOc1ccc(-c2[nH]ncc2Oc2cccc(OC)c2)c(O)c1,4.3,5.3,-0.8,-12.3,107.4*,-4.2,-7.2
CCCCCc1c(C)nc(NCc2ccccc2)[nH]c1=O,6.0,2.2,-1.0,8.1,108.5*,-0.1,134.2*
COc1ccc(N/C=C\C(=O)c2ccc3ccccc3c2)cc1,2.5,1.0,6.0,nt,nt,0.4,nt
Cc1nc(N)sc1-c1csc(Nc2ncccn2)n1,-12.8,6.6,nt,20.4,103.0*,nt,-210.6
O=P(COCCOCCOCCOCP(=O)(c1ccccc1)c1ccccc1)(c1ccccc1)c1ccccc1,5.7,-6.5,-1.4,-4.8,6.5,-7.8,nt
CCSCCc1nnc(NC(=O)Nc2cccc(C(F)(F)F)c2)s1,-19.0,-3.3,7.1,3.6,96.3*,10.6,99.3*
CCC(Sc1nc2ccc(C)cc2[nH]1)C(=O)O (centres undefined),-7.2,-16.6,0.3,9.6,18.9,4.5,nt
O=C(CCCOc1ccc(Cl)cc1Cl)NCCc1ccccn1,-1.4,-14.5,-7.0,nt,nt,-12.3,nt
COc1ccccc1-c1cc(C(F)(F)F)nc(S(=O)(=O)CCCC(=O)N2CCOCC2)n1,0.3,-5.4,-4.8,15.6,nt,-9.9,67.3
CC1=CC(C)(C)Nc2ccc(OC(=O)CCN3C(=O)c4ccccc4C3=O)cc21,17.5,1.6,-5.1,2.2,108.0*,-7.3,-219.7
CCCCc1ccc(NC(=S)NCc2cccc(OC)c2)cc1,-5.2,5.6,-0.9,1.0,101.5*,0.8,18.6
CC(=O)CSc1nc2cc3c(cc2cc1C#N)OCCO3,-3.9,-4.1,-4.8,14.6,35.9,-1.5,nt
C=CCOC(=O)Nc1c(C(=O)OC)[nH]c2ccc(Cl)cc12,2.3,-3.1,2.0,4.0,-12.3,-4.6,nt
COc1cccc(OCC(=O)NNC(=O)CCc2ccccc2)c1,12.9,0.7,-1.4,9.6,11.8,-1.1,nt
SMILES,NOD2 RIPK2 PPI,TLR9-MyD88 inh,UPR CHOP act,TLR4 MyD88 comp,CHOP inh,XBP1 UPR activ,CHOP inh conf
Cc1cc(Cl)c(S(=O)(=O)N2CCN(c3cccc(C)c3C)CC2)cc1OCC(N)=O,-1.1,-6.7,0.2,-4.2,107.1*,-3.6,69.5
COc1ccc(CCNC(=O)c2cc(C)oc2C)cc1,-17.6,-1.3,0.6,nt,nt,-2.5,nt
COc1ccc(N2CC(O)=C(c3nc(-c4ccccc4)cs3)C2=N)cc1,-9.6,2.1,-0.3,nt,38.8,-2.6,nt
COc1ccccc1CNCCS(=O)(=O)NN1CCOCC1,-1.6,-9.6,0.8,nt,nt,-0.3,nt
CCOC(=O)c1ccc2c(c1)nc(SC/C(O)=C(\C#N)c1nc3ccccc3[nH]1)n2CC,-4.1,8.4,1.1,-6.5,98.8*,1.5,46.5
Cn1cccc1/C=C1\SC(=O)N(CC(=O)Nc2ccc(Cl)cc2)C1=O,-3.3,4.5,0.9,-13.3,100.7*,-5.0,0.9
CCOc1ccccc1NC(=O)/C(C#N)=C/c1c(C)nn(-c2ccc(F)cc2)c1Cl,-4.1,6.8,-0.9,-0.5,50.4,3.4,nt
C=C1[C@@H](O)[C@H](Cc2ccccc2)N(Cc2ccccc2Br)S1(=O)=O,4.2,2.8,nt,nt,nt,nt,nt
Fc1ccc(/C=N/n2c(C3CCCCC3)n[nH]c2=S)cc1,6.2,0.6,-0.6,nt,nt,0.1,nt
Cc1cc(=O)n2c(C(=O)Nc3ccc(C)c(C)c3)c(C(=O)Nc3ccccc3)sc2n1,-7.4,4.7,2.4,2.7,97.2*,-0.1,25.5
Cc1ccc(-n2c(C)cc3c2CC(C)(C)CC3=O)cc1C,2.6,-1.1,-0.5,7.0,105.3*,0.9,37.7
Cc1cccc(N=Nc2c(N)n[nH]c2-c2ccc(Cl)cc2)c1,9.7,5.5,0.3,22.6,109.2*,1.8,107.8*
CCN(c1ccccc1)S(=O)(=O)c1c(C)noc1C,0.1,9.4,0.8,nt,nt,-3.6,nt
C#CNC(=O)C1(CC=C)CCNCC1,-3.3,-7.0,-0.1,nt,nt,1.0,nt
CN(C)CCCN(C(=O)CCc1ccccc1)c1nc2c(F)cccc2s1,-9.2,-5.3,1.1,-17.2,7.1,-0.6,nt
CC(C)C(=O)NC(Nc1ccccc1F)C(Cl)(Cl)Cl (centres undefined),4.2,2.5,1.2,7.4,28.5,-0.3,nt
O=C(CCl)Nc1cc(-c2ccccc2)nn1-c1ccccc1,-1.1,-14.2,11.9,5.2,nt,-5.9,83.4*
Cc1ccc(S(=O)(=O)N2CCOCC2)cc1NC(=O)CSc1nnc(COc2ccccc2F)n1N,-10.0,-7.3,nt,nt,nt,nt,nt
O=C(Nc1cc([N+](=O)[O-])ccc1Cl)C(Sc1ccccc1)c1ccccc1 (centres undefined),-10.5,2.0,-2.6,8.2,56.5,-5.5,nt
CCOc1ccc(/C=C/C2=Cc3c(sc(NC(=O)CSc4n[nH]c(N)n4)c3C#N)C(C)(C)C2)cc1,13.7,-1.2,22.6,13.9,108.7*,1.9,115.6*

# Screening data from PubChem BioAssay.
